# Assay results taken from publication PMC12044415 (RSC Advances, 2025).
# Tests used:
# Test in all cases: Cell viability assay
# Format in all cases: cell-based, human
# U87 (glioblastoma) = details: read-out: IC50 U87; 96 h of incubation
# Summary of the method: (§1)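 Cells cultured per supplier at 37 °C, 5% CO2, and seeded at 1.5 × 10^3 per well. Treated with six concentrations of test compound (0.001, 0.01, 0.1, 1, 10 and 100 μM final), diluted into culture medium from a 10 mM DMSO stock; cisplatin stock in water. Viability read by CellTiter-Glo after 96 h. IC50 from triplicates, error bars as standard deviations.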
# [1] = tested on: A2780cis (cisplatin-resistant ovarian cancer cells); details: read-out: IC50 A2780cis; 96 h of incubation
# Summary of the method: as §1
# [2] = tested on: MRC-5 (normal lung fibroblasts); details: read-out: IC50 MRC-5; 96 h of incubation
# Summary of the method: as §1
# [3] = tested on: A2780 (cisplatin-sensitive ovarian cancer cells); details: read-out: IC50 A2780; 96 h of incubation
# Summary of the method: as §1
# [4] = tested on: MDA-MB-231 (triple-negative breast cancer); details: read-out: IC50 MDA-MB-231; 96 h of incubation
# Summary of the method: as §1
structure (smiles),measurement,setting,value
"N.N.[Cl][Pt][Cl] [Cisplatin, cisplatin, reference compound]",IC50,U87 (glioblastoma),10.4 ± 0.4 µM
same,IC50,[1],45 ± 5 µM
same,IC50,[2],4 ± 1 µM
C[N+]12CN3CN(C1)C[PH]([Pd]([I])([c]1ccc([N+](=O)[O-])cc1)[PH]14CN5CN(C[N+](C)(C5)C1)C4)(C3)C2.F[P-](F)(F)(F)(F)F.F[P-](F)(F)(F)(F)F [7b],IC50,[3],3.1 ± 0.3 µM
same,IC50,U87 (glioblastoma),90 ± 10 µM
same,IC50,[4],6.7 ± 0.9 µM
same,IC50,[1],0.18 ± 0.02 µM
same,IC50,[2],> 100 µM
